Source: ChEMBL document CHEMBL1938334, “Quinoline tricyclic derivatives. Design, synthesis and evaluation of the antiviral activity of three new classes of RNA-dependent RNA polymerase inhibitors” (Bioorg Med Chem, 2011)

System: not listed separately
Assay: Cytotoxicity against human MT4 cells after 96 hrs by MTT assay
Format: cell-based
Details: not given
Procedure, shortened: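 Exponentially growing MT-4 cells seeded at 1×10^5 cells/mL in RPMI-1640 with 10% FBS, penicillin and streptomycin. Incubated with serial compound dilutions at 37 °C, 5% CO2 for 96 h; viability by MTT. CC50 by linear regression relative to untreated controls; mean of three independent determinations.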

Structure (SMILES) | CC50 at 96 h [µM]
O=C(CCl)Cn1nnc2cc3cccnc3c(Cl)c21 | 23
O=C1Nc2ccc(Cl)cc2[C@@](C#CC2CC2)(C(F)(F)F)O1 [EFAVIRENZ] | 40
N#CCn1nnc2c(Cl)c3ncccc3cc21 | 62
O=[N+]([O-])c1c2cccnc2c(Cl)c2[nH]n[n+]([O-])c12 | > 100
Clc1c2ncccc2cc2nc[nH]c12 | > 100
O=[N+]([O-])c1ccc(-c2nc3cc4cccnc4cc3[nH]2)cc1 | > 100

System: Human immunodeficiency virus 1
Assay: Antiviral activity against HIV1 3B infected in human MT4 cells assessed as inhibition of virus-induced cytopathogenicity after 4 days by MTT assay
Format: functional, organism-based
Details: Human immunodeficiency virus 1, 3B, MT4, 96 h
Procedure, shortened: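 MT-4 cells (1×10^4 per well) were infected with HIV-1 IIIB at 100 CCID50, m.o.i. 0.01, together with serial compound dilutions. Viability was read by MTT after 4 days at 37 °C. EC50 was taken by linear regression versus untreated controls. Mean of three determinations.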

Structure (SMILES) | EC50 [µM]
O=C(CCl)Cn1nnc2cc3cccnc3c(Cl)c21 | > 23
N#CCn1nnc2c(Cl)c3ncccc3cc21 | > 62
O=[N+]([O-])c1c2cccnc2c(Cl)c2[nH]n[n+]([O-])c12 | > 100
Clc1c2ncccc2cc2nc[nH]c12 | > 100
O=[N+]([O-])c1ccc(-c2nc3cc4cccnc4cc3[nH]2)cc1 | > 100

System: not listed separately
Assay: Cytotoxicity against MDBK cells after 48 to 96 hrs by MTT assay
Format: cell-based, Bos taurus
Details: cattle
Procedure, shortened: (§1)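 MDBK seeded at 6×10^5 and BHK at 1×10^6 cells/mL in MEM-Earle's with L-glutamine, 1 mM pyruvate, kanamycin, plus 10% horse serum (MDBK) or 10% FBS (BHK). Cells were grown at 37 °C, 5% CO2 with serial compound dilutions (DMSO stocks diluted in medium). Viability by MTT after 48–96 h. CC50 was taken by linear regression versus untreated controls; three independent determinations.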

Structure (SMILES) | CC50 [µM]
O=C(CCl)Cn1nnc2cc3cccnc3c(Cl)c21 | 21
N#CCn1nnc2c(Cl)c3ncccc3cc21 | > 100
O=[N+]([O-])c1c2cccnc2c(Cl)c2[nH]n[n+]([O-])c12 | > 100
Clc1c2ncccc2cc2nc[nH]c12 | > 100
O=[N+]([O-])c1ccc(-c2nc3cc4cccnc4cc3[nH]2)cc1 | 90

System: not listed separately
Assay: Antiviral activity against Bovine viral diarrhea virus 1-NADL infected in MDBK cells assessed as inhibition of virus-induced cytopathogenicity after 3 to 4 days by MTT assay
Format: functional, cell-based
Details: Bovine viral diarrhea virus isolates and strains
Procedure, shortened: (§2)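 Host cells were seeded in 96-well plates at 3×10^4 cells/well (MDBK) or 5×10^4 cells/well (BHK-21) and grown to confluent monolayers overnight. They were infected at m.o.i. 0.01 in maintenance MEM with 0.5% inactivated FBS. Serial compound dilutions were added after 1 h. Viability was read by MTT after 3–4 days at 37 °C. EC50 was taken by linear regression against untreated controls. Mean of three determinations.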

Structure (SMILES) | EC50 [µM]
O=C(CCl)Cn1nnc2cc3cccnc3c(Cl)c21 | > 21
N#CCn1nnc2c(Cl)c3ncccc3cc21 | 23
O=[N+]([O-])c1c2cccnc2c(Cl)c2[nH]n[n+]([O-])c12 | > 100
Clc1c2ncccc2cc2nc[nH]c12 | > 100
O=[N+]([O-])c1ccc(-c2nc3cc4cccnc4cc3[nH]2)cc1 | 20

System: not listed separately
Assay: Cytotoxicity against BHK21 cells after 48 to 96 hrs by MTT assay
Format: cell-based, Mesocricetus auratus, BHK-21
Details: hamster
Procedure, shortened: as §1

Structure (SMILES) | CC50 [µM]
O=C(CCl)Cn1nnc2cc3cccnc3c(Cl)c21 | 65
N#CCn1nnc2c(Cl)c3ncccc3cc21 | > 100
O=[N+]([O-])c1c2cccnc2c(Cl)c2[nH]n[n+]([O-])c12 | > 100
Clc1c2ncccc2cc2nc[nH]c12 | > 100
O=[N+]([O-])c1ccc(-c2nc3cc4cccnc4cc3[nH]2)cc1 | > 100

System: Yellow fever virus
Assay: Antiviral activity against Yellow fever virus 17D Stamaril Pasteur J07B01 infected in hamster BHK21 cells assessed as inhibition of virus-induced cytopathogenicity after 3 to 4 days by MTT assay
Format: functional, cell-based
Details: Stamaril Pasteur J07B01, BHK-21
Procedure, shortened: as §2

Structure (SMILES) | EC50 [µM]
O=C(CCl)Cn1nnc2cc3cccnc3c(Cl)c21 | > 65
N#CCn1nnc2c(Cl)c3ncccc3cc21 | > 100
O=[N+]([O-])c1c2cccnc2c(Cl)c2[nH]n[n+]([O-])c12 | > 100
Clc1c2ncccc2cc2nc[nH]c12 | > 100
O=[N+]([O-])c1ccc(-c2nc3cc4cccnc4cc3[nH]2)cc1 | > 100

System: Reovirus sp.
Assay: Antiviral activity against Reovirus type-1 3651 infected in hamster BHK21 cells assessed as inhibition of virus-induced cytopathogenicity after 3 to 4 days by MTT assay
Format: functional, organism-based
Details: Reovirus sp., 3651, BHK-21
Procedure, shortened: as §2

Structure (SMILES) | EC50 [µM]
O=C(CCl)Cn1nnc2cc3cccnc3c(Cl)c21 | > 65
N#CCn1nnc2c(Cl)c3ncccc3cc21 | > 100
Clc1c2ncccc2cc2nc[nH]c12 | > 100
O=[N+]([O-])c1ccc(-c2nc3cc4cccnc4cc3[nH]2)cc1 | 67

System: not listed separately
Assay: Cytotoxicity against african green monkey Vero 76 cells after 48 to 96 hrs by crystal violet staining
Format: cell-based
Details: chlorocebus sabaeus
Procedure, shortened: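 Vero-76 cells were seeded at 4×10^5 cells/mL in D-MEM with L-glutamine, kanamycin and 10% FBS, then exposed to serial compound dilutions at 37 °C, 5% CO2 for 48–96 h. Viability was read by crystal violet staining. 50% cytotoxic concentration by linear regression relative to untreated controls; mean of three independent determinations.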

Structure (SMILES) | CC50 [µM]
O=C(CCl)Cn1nnc2cc3cccnc3c(Cl)c21 | > 100
N#CCn1nnc2c(Cl)c3ncccc3cc21 | > 100
O=[N+]([O-])c1c2cccnc2c(Cl)c2[nH]n[n+]([O-])c12 | > 100
Clc1c2ncccc2cc2nc[nH]c12 | > 100
O=[N+]([O-])c1ccc(-c2nc3cc4cccnc4cc3[nH]2)cc1 | 95

System: Coxsackievirus B5
Assay: Antiviral activity against Human coxsackievirus B5 Ohio-1 infected in african green monkey Vero 76 cells assessed as reduction of virus-induced plaque formation after 3 days using crystal violet staining
Format: functional, organism-based
Details: Enterovirus B, Ohio-1, Vero, 72 h

Structure (SMILES) | EC50 [µM]
O=C(CCl)Cn1nnc2cc3cccnc3c(Cl)c21 | > 100
N#CCn1nnc2c(Cl)c3ncccc3cc21 | > 100
O=[N+]([O-])c1c2cccnc2c(Cl)c2[nH]n[n+]([O-])c12 | > 100
Clc1c2ncccc2cc2nc[nH]c12 | > 100
O=[N+]([O-])c1ccc(-c2nc3cc4cccnc4cc3[nH]2)cc1 | 35

System: Poliovirus 1
Assay: Antiviral activity against Human poliovirus 1 strain Sabin Chat infected in african green monkey Vero 76 cells assessed as virus-induced reduction of plaque formation after 2 days using crystal violet staining
Format: functional, cell-based
Details: Enterovirus C, 48 h

Structure (SMILES) | EC50 [µM]
O=C(CCl)Cn1nnc2cc3cccnc3c(Cl)c21 | > 100
N#CCn1nnc2c(Cl)c3ncccc3cc21 | > 100
O=[N+]([O-])c1c2cccnc2c(Cl)c2[nH]n[n+]([O-])c12 | > 100
Clc1c2ncccc2cc2nc[nH]c12 | > 100
O=[N+]([O-])c1ccc(-c2nc3cc4cccnc4cc3[nH]2)cc1 | > 95

System: Human orthopneumovirus
Assay: Antiviral activity against Human respiratory syncytial virus A2 infected in african green monkey Vero 76 cells assessed as reduction of virus-induced plaque formation after 5 days using crystal violet staining
Format: functional, organism-based
Details: 120 h

Structure (SMILES) | EC50 [µM]
O=C(CCl)Cn1nnc2cc3cccnc3c(Cl)c21 | > 100
N#CCn1nnc2c(Cl)c3ncccc3cc21 | > 100
O=[N+]([O-])c1c2cccnc2c(Cl)c2[nH]n[n+]([O-])c12 | > 100
O=[N+]([O-])c1ccc(-c2nc3cc4cccnc4cc3[nH]2)cc1 | > 95

System: Vesicular stomatitis Indiana virus
Assay: Antiviral activity against clinical isolate Vesicular stomatitis Indiana virus infected in african green monkey Vero 76 cells assessed as reduction of virus-induced plaque formation after 2 days using crystal violet staining
Format: functional, organism-based
Details: 48 h

Structure (SMILES) | EC50 [µM]
O=C(CCl)Cn1nnc2cc3cccnc3c(Cl)c21 | > 100
N#CCn1nnc2c(Cl)c3ncccc3cc21 | > 100
O=[N+]([O-])c1c2cccnc2c(Cl)c2[nH]n[n+]([O-])c12 | > 100
Clc1c2ncccc2cc2nc[nH]c12 | > 100
O=[N+]([O-])c1ccc(-c2nc3cc4cccnc4cc3[nH]2)cc1 | > 95

System: not listed separately
Assay: Antiviral activity against Vaccinia virus Lister Elstree infected in african green monkey Vero 76 cells assessed as reduction of virus-induced plaque formation after 3 days using crystal violet staining
Format: functional, cell-based
Details: 72 h

Structure (SMILES) | EC50 [µM]
O=C(CCl)Cn1nnc2cc3cccnc3c(Cl)c21 | > 100
N#CCn1nnc2c(Cl)c3ncccc3cc21 | > 100
O=[N+]([O-])c1c2cccnc2c(Cl)c2[nH]n[n+]([O-])c12 | > 100
Clc1c2ncccc2cc2nc[nH]c12 | > 100
O=[N+]([O-])c1ccc(-c2nc3cc4cccnc4cc3[nH]2)cc1 | > 95

System: Human alphaherpesvirus 1
Assay: Antiviral activity against Human herpesvirus 1 strain KOS infected in african green monkey Vero 76 cells assessed as reduction of virus-induced plaque formation after 3 days using crystal violet staining
Format: functional, organism-based
Details: Human alphaherpesvirus 1, KOS, 72 h

Structure (SMILES) | EC50 [µM]
O=C(CCl)Cn1nnc2cc3cccnc3c(Cl)c21 | > 100
N#CCn1nnc2c(Cl)c3ncccc3cc21 | 51
Clc1c2ncccc2cc2nc[nH]c12 | > 100
